Compound activity deposited in PubChem by several laboratories.
PG9 Ab binder = binds the HIV-1 gp120 antibody PG9; TR-FRET gp120-PG9 antibody binding; inhibition, % at 6.7 µM; 360,000 compounds, 0.43% hits; AID 624416; in the data active means inhibition above about 8.5%
NR2E3 ag-1 = agonists of human NR2E3 nuclear receptor | Q9Y5X4 | CHO-S Gal4-NCOR/VP16-NR2E3 two-hybrid, luciferase | inhibition of corepressor binding, % at 3.98 µM | 360,000 compounds, 0.35% hits | AID 602229;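 active means inhibition above the mean of all tested compounds plus 3 SD, cut at about 70% in these data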;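 further: higher means lower luciferase signal from less NR2E3 corepressor binding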
Target sequence (Q9Y5X4 whole entry, looked up, the tested form may be a part): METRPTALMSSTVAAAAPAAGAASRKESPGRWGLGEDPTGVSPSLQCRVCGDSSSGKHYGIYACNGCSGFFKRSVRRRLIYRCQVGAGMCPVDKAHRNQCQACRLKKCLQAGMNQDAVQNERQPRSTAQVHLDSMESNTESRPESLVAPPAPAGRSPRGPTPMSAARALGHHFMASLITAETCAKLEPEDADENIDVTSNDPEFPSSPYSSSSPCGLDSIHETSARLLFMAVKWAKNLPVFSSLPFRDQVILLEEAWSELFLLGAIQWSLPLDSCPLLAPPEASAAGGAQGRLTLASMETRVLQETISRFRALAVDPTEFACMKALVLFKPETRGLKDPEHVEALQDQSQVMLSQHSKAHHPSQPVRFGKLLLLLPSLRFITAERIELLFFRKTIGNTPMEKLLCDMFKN
Rev-erbA mod = modulates human Rev-erb alpha binding to DNA; 370,000 compounds, 0.79% hits; AID 1259318; activity, % at 10 µM; Rev-erbα–FITC-DNA binding, fluorescence polarization, 90 min; P20393;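 active means activity above about 14%, limit read from the data; passing the limit was not always enough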
NR2E3 ag-2 = NR2E3 (human) agonism; Q9Y5X4; GST-NR2E3/biotin-RetCOR TR-FRET, 1536-well; inhibition of corepressor binding, % at 4.78 µM; 320,000 compounds, 0.12% hits;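 active means percent inhibition above the cutoff of mean plus 3 SD of all tested compounds, set per screening campaign, cut at about 20% in these data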
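Format: 1536-well format; test system: GST-NR2E3 and biotin-RetCOR proteins; read-out basis: percent inhibition of TR-FRET ratio; timing: 5 h incubation at 4 °C; detection: time-resolved FRET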
PG9 binder conf = PG9 antibody binding, confirmed. AID 651571. shares compounds with PG9 Ab binder. TR-FRET PG9 antibody binding, biochemical. inhibition, % at 6.7 µM. 1,500 compounds, 90% hits; in the data active means inhibition above about 9%
PGV04 Ab binding = counter-screen for PG9 binders: binding control antibody PGV04 | inhibition, % at 6.7 µM | 1,500 compounds, 95% hits | shares compounds with PG9 Ab binder | TR-FRET PGV04 antibody-gp120 binding, biochemical; in the data active means inhibition above about 9.5%
Of the large screens only hits and unclear results are named; the others gave an inactive call (follow-up assays come after a bar, where shown). An excerpt weighted towards active compounds, which were near 1.4% of everything screened.

CCS(=O)(=O)Nc1ccc(-c2ccc(NS(=O)(=O)CC)c(OC)c2)cc1OC	PG9 Ab binder 17 | PG9 binder conf 14 | PGV04 Ab binding 16
Cc1ccc(-c2c(C(=O)Nc3ccccc3C)c(C)[nH]c(=S)c2C#N)o1	PG9 Ab binder 15 | PG9 binder conf 11 | PGV04 Ab binding 11
CCCC1Cc2c(sc3nc(SC)nc(N)c23)CO1 (stereo unspecified)	PG9 Ab binder 16 | PG9 binder conf 18 | PGV04 Ab binding 34
O=c1[nH]c(SCc2ccc(Cl)cc2)nc2ccccc12	none
CC(C)[C@H](NC(=O)Cc1ccccc1)C(=O)OCc1cc(=O)n2c(n1)sc1ccccc12	PG9 Ab binder 9.6 | PG9 binder conf 17 | PGV04 Ab binding 21
Cc1ccccc1C(=O)N(C)[C@H]1C[C@H]2c3[nH]c4c(-c5ccccc5)cccc4c3CCN2C[C@H]1[C@H](C)O	none (no result: PG9 Ab binder, NR2E3 ag-1, NR2E3 ag-2)
COc1ccc(Nc2nc(C)nc3c2oc2ccccc23)c(OC)c1	PG9 Ab binder 13 | PG9 binder conf 15 | PGV04 Ab binding 22
COc1ccc(CNc2ccc(Cl)cc2)cc1Cn1ccnc1	none
COc1ccc(NC(=S)Nc2cc(S(=O)(=O)N3CCCCC3)ccc2OC)cc1	none (no result: PG9 Ab binder, NR2E3 ag-1, Rev-erbA mod)
COCCCN1C(=O)[C@H](CC(=O)NCc2cccs2)[C@]2(C(=O)OC)CCCCC=C12	none (no result: PG9 Ab binder, NR2E3 ag-1, NR2E3 ag-2)
CCOC(=O)c1c(NC(=O)C2C3C=CC(CC3)C2C(=O)O)sc(C)c1CC (stereo unspecified)	PG9 Ab binder 8.7 | PG9 binder conf 18.0 | PGV04 Ab binding 23.0
CCOC(=O)c1[nH]c2ccc(OC)cc2c1NC(=S)N1CCN(c2cccc(Cl)c2)CC1	PG9 Ab binder 55 | PG9 binder conf 16 | PGV04 Ab binding 30
Cc1cccc(C(=O)NCC(=O)OCC(=O)c2ccc(Br)s2)c1	PG9 Ab binder 8.8 (no result: NR2E3 ag-2) | PG9 binder conf 14 | PGV04 Ab binding 21
O=C(CSc1cc(Cl)ccc1Cl)N/N=C/c1ccc[nH]1	none (no result: PG9 Ab binder, NR2E3 ag-1, NR2E3 ag-2)
CCc1cc2cc3c(cc2nc1SCC(=O)OC(C)C)OCO3	none
Cc1ccc2cc(CN(c3ccccc3C)S(=O)(=O)c3ccccc3)c(=O)[nH]c2c1	PG9 Ab binder 13.5 | PG9 binder conf 26.2 | PGV04 Ab binding 44.6
Cn1nc(C(C)(C)C)cc1NC(=O)C1(C)CCN1C(=O)CCc1ccccc1 (stereo unspecified)	none (no result: NR2E3 ag-2)
CCCc1cc(=O)oc2cc(C)cc(O)c12	PG9 Ab binder 9.3 | PG9 binder conf 14 | PGV04 Ab binding 19
CC1(c2nnnn2C2CCCCC2)CSCC(=O)N1CCc1ccc(O)cc1 (stereo unspecified)	none (no result: PG9 Ab binder, NR2E3 ag-1, NR2E3 ag-2)
Nc1c(C(=O)Nc2ccccc2)sc2nc(N3CCOCC3)c3c(c12)CCCC3	none (no result: NR2E3 ag-2)
O=C(NC(=S)Nc1cccc(NC(=S)NC(=O)c2ccccc2)c1)c1ccccc1	PG9 Ab binder 12 (no result: NR2E3 ag-2) | PG9 binder conf inactive | PGV04 Ab binding 14
CCn1c(SCC(=O)Nc2cc(C)on2)nc2sc3c(c2c1=O)CCCC3	PG9 Ab binder 9.2 | PG9 binder conf inactive | PGV04 Ab binding 24
Cc1cn(-c2ccc(Br)cc2)[nH]c1=O	PG9 Ab binder 10.0 | PG9 binder conf 19 | PGV04 Ab binding 21
COc1cccc(-c2nnc(SCC(=O)OC(C)C)n2-c2ccc(Cl)cc2)c1	none (no result: PG9 Ab binder, NR2E3 ag-1, NR2E3 ag-2)
Cc1ccc(C(=O)Nc2nnc(NC(=S)Nc3ccccc3)s2)cc1	PG9 Ab binder 12 | PG9 binder conf 16 | PGV04 Ab binding 20
Cc1c(Cl)cnc(NC(=O)COC(=O)c2ccc3c(c2)OCO3)c1Cl	PG9 Ab binder 28 | PG9 binder conf 16 | PGV04 Ab binding 30
Cc1ccc(CC#N)c(-c2c(CC#N)ccc(C)c2C)c1C	none (no result: NR2E3 ag-2)
